Measurements reported in ChEMBL document CHEMBL1132637, “Design and synthesis of potent, selective, and orally bioavailable tetrasubstituted imidazole inhibitors of p38 mitogen-activated protein kinase” (J Med Chem, 1999).

Assays:
MAP kinase p38 [1] = target: T1, MAP kinase p38 (Homo sapiens, UniProt O15264+Q15759+Q16539+P53778); assay: Inhibitory activity against Mitogen-activated protein kinase p38 (MAP kinase); assay type: protein assay
[2] = target: T2, Mitogen-activated protein kinase 9 (Homo sapiens, UniProt P45984); assay: Inhibition of c-Jun N-terminal kinase 2-alpha 1
Target sequence in this assay (P45984 whole entry): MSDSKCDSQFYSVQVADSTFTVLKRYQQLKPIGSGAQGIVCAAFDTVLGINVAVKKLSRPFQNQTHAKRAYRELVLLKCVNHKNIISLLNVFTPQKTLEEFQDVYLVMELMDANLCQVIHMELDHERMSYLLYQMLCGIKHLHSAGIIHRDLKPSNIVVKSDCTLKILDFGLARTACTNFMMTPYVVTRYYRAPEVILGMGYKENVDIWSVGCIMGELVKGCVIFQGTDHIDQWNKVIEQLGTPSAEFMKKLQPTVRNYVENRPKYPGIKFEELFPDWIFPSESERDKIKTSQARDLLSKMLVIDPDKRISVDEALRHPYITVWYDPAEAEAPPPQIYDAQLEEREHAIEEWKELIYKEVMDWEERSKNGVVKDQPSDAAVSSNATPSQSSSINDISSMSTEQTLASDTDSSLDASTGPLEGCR

[3] = target: T3, RAF proto-oncogene serine/threonine-protein kinase (Homo sapiens, UniProt P04049); assay: Inhibitory activity against recombinant human RAF proto-oncogene serine/threonine-protein kinase
T3 sequence (P04049 whole entry): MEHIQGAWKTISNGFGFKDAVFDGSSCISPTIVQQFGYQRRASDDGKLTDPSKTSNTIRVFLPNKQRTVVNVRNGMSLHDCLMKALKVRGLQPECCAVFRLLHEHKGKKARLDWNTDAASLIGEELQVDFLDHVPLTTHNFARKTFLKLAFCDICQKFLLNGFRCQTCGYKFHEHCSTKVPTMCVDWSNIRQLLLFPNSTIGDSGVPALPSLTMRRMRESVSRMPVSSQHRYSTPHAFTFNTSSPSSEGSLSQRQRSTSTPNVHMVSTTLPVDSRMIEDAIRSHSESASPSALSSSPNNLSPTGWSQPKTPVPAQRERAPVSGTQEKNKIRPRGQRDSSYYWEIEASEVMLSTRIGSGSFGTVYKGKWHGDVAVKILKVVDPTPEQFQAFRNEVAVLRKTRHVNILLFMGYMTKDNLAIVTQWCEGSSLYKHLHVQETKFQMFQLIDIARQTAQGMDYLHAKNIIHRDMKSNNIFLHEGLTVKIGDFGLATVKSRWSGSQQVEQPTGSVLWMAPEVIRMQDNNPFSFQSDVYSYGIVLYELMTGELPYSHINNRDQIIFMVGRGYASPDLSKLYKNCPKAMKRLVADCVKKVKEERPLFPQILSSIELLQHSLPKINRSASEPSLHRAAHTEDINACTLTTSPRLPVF

[4] = Oral maximum concentration in rat; assay type: ADME, organism-based; set-up: route oral; conditions: in vivo
Procedure, shortened: (§1)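 Male Sprague-Dawley rats, n = 3, dosed iv at 2 mg/kg or orally at 10 mg/kg. Mean plasma concentrations were followed over time. Pharmacokinetic parameters were derived from these plasma profiles.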

[5] = (§2) Intravenous half life in rat was determined; assay type: ADME, organism-based; conditions: in vivo; procedure, shortened: as §1
[6] = (§3) Clpl value in rat; assay type: ADME, organism-based; conditions: plasma, read-out: Clpl; procedure, shortened: as §1
[7] = target: T2, Mitogen-activated protein kinase 9; assay: Inhibition of c-Jun N-terminal kinase 2-alpha 2
Target sequence in this assay (P45984 whole entry): as the sequence (P45984 whole entry) above

[8] = target: cAMP-dependent protein kinase (PKA) (Homo sapiens, UniProt P22694+P17612+P22612); assay: Inhibition of Protein kinase A; assay type: protein assay
Procedure, shortened: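 PKA was run at room temperature with 10 µM [33P]ATP and 10 µM kemptide substrate, under the supplier's conditions. The reaction was stopped with 75 mM phosphoric acid. Product was captured on phosphocellulose filters, washed with phosphoric acid and counted by scintillation.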

[9] = Bioavailability in rat; assay type: ADME, organism-based; conditions: in vivo; procedure, shortened: as §1
Protein kinase C (PKC) = assay: Inhibition of Protein kinase C; assay type: protein assay
Procedure, shortened: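 PKC (isozyme mix) was run at room temperature with 10 µM [33P]ATP and 70 µg/mL myelin basic protein substrate, under the supplier's conditions. Stopped with EDTA/pyrophosphate, filter-captured and counted by scintillation.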

[10] = target: T3, RAF proto-oncogene serine/threonine-protein kinase; assay: Inhibition of human c-Raf kinase
[11] = (§4) Vd sss value in rat; assay type: ADME, organism-based; conditions: in vivo, read-out: Vdss; procedure, shortened: as §1
[12] = target: Dual specificity mitogen-activated protein kinase kinase; MEK1/2 (Homo sapiens, UniProt P36507+Q02750); assay: Inhibition of MEK-1, Mitogen activated protein kinase kinase 1; assay type: protein assay
[13] = target: T3, RAF proto-oncogene serine/threonine-protein kinase; assay: Inhibition of human RAF kinase at 5000 nM
[14] = target: T2, Mitogen-activated protein kinase 9; assay: Inhibition of c-Jun N-terminal kinase 2-alpha 1 at 40000 nM
Target sequence in this assay (P45984 whole entry, looked up): as the sequence (P45984 whole entry) above

MAP kinase p38 [15] = target: T1, MAP kinase p38; assay: Inhibition of Mitogen-activated protein kinase p38; assay type: protein assay
Rattus norvegicus [16] = assay: as §2; assay type: ADME, organism-based; conditions: in vivo; procedure, shortened: as §1
Rattus norvegicus [17] = species on record: Rattus norvegicus; assay: as §3; assay type: ADME, organism-based; conditions: in vivo; procedure, shortened: as §1
Rattus norvegicus [18] = species on record: Rattus norvegicus; assay: as §4; assay type: ADME, organism-based; conditions: in vivo; procedure, shortened: as §1
MAP kinase p38 [19] = target: T1, MAP kinase p38; assay: Inhibition of LPS-induced release of Tumor necrosis factor-alpha (TNF-alpha) from human whole blood; assay type: functional, tissue-based
[20] = Intravenous half life in rat; assay type: ADME, organism-based; conditions: in vivo; procedure, shortened: as §1
[21] = target: T3, RAF proto-oncogene serine/threonine-protein kinase; assay: Inhibition human c-Raf kinase at 1000 nM

Row | Structure (SMILES) | IC50 (MAP kinase p38 [1]) [nM] | IC50 [2] [nM] | IC50 [3] [nM] | other results
1 | c1ccc(-c2nc(-c3ccccc3)c(-c3ccncc3)[nH]2)cc1 | 180 | 130 | 380 | 
2 | Clc1cc(Cl)cc(-c2[nH]c(-c3ccccc3)nc2-c2ccncc2)c1 | 137 |  | 1600 | 
3 | Nc1nccc(-c2[nH]c(-c3ccccc3)nc2-c2ccccc2)n1 | 57 | 180 | 750 | 
4 | Fc1cccc(-c2[nH]c(-c3ccccc3)nc2-c2ccncc2)c1 | 495 |  | 3000 | 
5 | Fc1ccc(-c2[nH]c(C3CCCNC3)nc2-c2ccncc2)cc1 (stereo unspecified) |  | 140 | 110 | 
6 | Oc1cccc(-c2nc(-c3ccccc3)[nH]c2-c2ccncc2)c1 | 140 |  | 23 | 
7 | Oc1ccc(-c2[nH]c(-c3ccccc3)nc2-c2ccncc2)cc1 | 1400 |  | 390 | 
8 | N#Cc1ccc(-c2[nH]c(-c3ccccc3)nc2-c2ccncc2)cc1 | 970 |  | 86 | 
9 | COc1ccc(-c2nc(-c3ccccc3)[nH]c2-c2ccncc2)cc1 | 300 |  | 950 | 
10 | C[C@H](Nc1cc(-c2c(-c3cccc(C(F)(F)F)c3)nc(C3CCNCC3)n2C)ccn1)c1ccccc1 |  | 1170 |  | Cmax [4]: 390 nM; half-life [5]: 2.85 h; clearance [6]: 63 mL/min/kg; IC50 [7]: 2200 nM; IC50 [8]: > 1500 nM; bioavailability [9]: 85%; IC50 (Protein kinase C (PKC)): > 1500 nM; IC50 [10]: 810 nM; Vd [11]: 12.3 L/kg; IC50 [12]: > 10000 nM
11 | C[C@H](Nc1nccc(-c2nc(C3CCNCC3)n(C)c2-c2cccc(C(F)(F)F)c2)n1)c1ccccc1 |  |  |  | inhibition [13]: 26%; inhibition [14]: 37%
12 | CNc1nccc(-c2[nH]c(-c3ccccc3)nc2-c2ccccc2)n1 | 120 | 175 | 2100 | 
13 | Clc1ccccc1-c1nc(-c2ccccc2)[nH]c1-c1ccncc1 | 150 |  | 610 | 
14 | Fc1ccc(-c2[nH]c(C3CCNCC3)nc2-c2ccncc2)cc1 | 9 | 210 | 80 | 
15 | C[C@H](Nc1nccc(-c2[nH]c(C3CCNCC3)nc2-c2cccc(C(F)(F)F)c2)n1)c1ccccc1 |  | 1750 |  | IC50 (MAP kinase p38 [15]): 0.75 nM; T1/2 (Rattus norvegicus [16]): 1 min; Clpl (Rattus norvegicus [17]): 146 mL/min/kg; bioavailability [9]: 0%; IC50 [10]: 3500 nM; Vdss (Rattus norvegicus [18]): 6.5 L/kg; IC50 (MAP kinase p38 [19]): 6 nM
16 | C[C@H](Nc1nccc(-c2c(-c3cccc(C(F)(F)F)c3)nc(C3CCNCC3)n2C)n1)c1ccccc1 |  |  |  | Cmax [4]: 780 nM; half-life [20]: 4.9 h; clearance [6]: 38.3 mL/min/kg; bioavailability [9]: 64%; Vd [11]: 12.7 L/kg
17 | COC(=O)c1ccc(-c2[nH]c(-c3ccccc3)nc2-c2ccncc2)cc1 |  |  |  | IC50 (MAP kinase p38 [15]): > 10000 nM; IC50 [10]: 320 nM

Row | Structure (SMILES) | IC50 (MAP kinase p38 [1]) [nM] | IC50 [2] [nM] | IC50 [3] [nM] | other results
18 | COc1cccc(-c2[nH]c(-c3ccccc3)nc2-c2ccncc2)c1 | 550 |  | 210 | 
19 | CC(C)c1ccc(-c2[nH]c(-c3ccccc3)nc2-c2ccncc2)cc1 | 2100 |  | > 10000 | 
20 | C[C@@H](Nc1nccc(-c2[nH]c(C3CCNCC3)nc2-c2cccc(C(F)(F)F)c2)n1)c1ccccc1 | 0.97 | 295 | 4500 | IC50 (MAP kinase p38 [19]): 0.4 nM
21 | c1ccc(-c2ccc(-c3[nH]c(-c4ccccc4)nc3-c3ccncc3)cc2)cc1 | 1000 |  | 2500 | 
22 | Fc1ccc(-c2nc[nH]c2-c2ccncc2)cc1 | 170 | 195 | 1300 | 
23 | Clc1cccc(-c2nc(-c3ccccc3)[nH]c2-c2ccncc2)c1 | 130 |  | 90 | 
24 | Clc1ccc(-c2[nH]c(-c3ccccc3)nc2-c2ccncc2)cc1Cl | 28 |  | 20 | 
25 | Nc1nccc(-c2[nH]c(C3CCNCC3)nc2-c2cccc(C(F)(F)F)c2)n1 |  | 3300 |  | inhibition [21]: 36%; IC50 (MAP kinase p38 [15]): 7 nM; half-life [5]: 0.132 h; clearance [6]: 167 mL/min/kg; bioavailability [9]: 0%; Vd [11]: 1.23 L/kg
26 | c1ccc(-c2nc(-c3ccncc3)c(-c3ccc(C4CCCCC4)cc3)[nH]2)cc1 | > 10000 |  | 570 | 
27 | COc1ccc(CNc2nccc(-c3[nH]c(C4CCNCC4)nc3-c3cccc(C(F)(F)F)c3)n2)cc1 |  | 735 |  | inhibition [21]: 66%; IC50 (MAP kinase p38 [15]): 7.6 nM
28 | COc1ccc(CNc2nccc(-c3[nH]c(-c4ccccc4)nc3-c3ccccc3)n2)cc1 | 38 | 98 | 1000 | 
29 | Fc1ccc(-c2[nH]c(C3CCCCC3)nc2-c2ccncc2)cc1 | 70 | 29 | 135 | 
30 | Clc1ccc(-c2nc(-c3ccccc3)[nH]c2-c2ccncc2)cc1 | 48 |  | 56 | 
31 | FC(F)(F)c1ccc(-c2[nH]c(-c3ccccc3)nc2-c2ccncc2)cc1 | 200 |  | 1400 | 
32 | c1ccc(-c2nc(-c3ccccc3)c(-c3ccncn3)[nH]2)cc1 | 700 | 1420 | 5000 | 
33 | FC(F)(F)c1cccc(-c2nc(-c3ccccc3)[nH]c2-c2ccncc2)c1 |  | 910 |  | IC50 (MAP kinase p38 [15]): 86 nM; IC50 [10]: 2600 nM
